Consider 16 compounds from ChEMBL document CHEMBL1151920, “Synthesis and biological evaluation of penem inhibitors of bacterial signal peptidase” (Bioorg Med Chem Lett, 2009).

Values after ≈ are worked out from the molar mass of the structure shown. Some results are limits rather than exact numbers.

In test [1] the test system is Staphylococcus aureus. In words: Antibacterial activity against methicillin-resistant Staphylococcus aureus USA300 after 18 hrs by liquid dilution method. In kind it is functional. The note with it: USA300, 18 h.
In test [2] the test system is Staphylococcus aureus. In words: Antibacterial activity against Staphylococcus aureus 8325 after 18 hrs by liquid dilution method. The note with it: Staphylococcus aureus, 8325, 18 h. The format is functional. The procedure, abridged:
(§1)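 Broth microdilution MIC. Compounds 2-fold serially diluted in cation-adjusted Mueller–Hinton broth. Bacteria grown to 10^8 cfu/mL, then inoculated at a final 5 × 10^5 cells/mL. Incubated 37 °C, 18 h. MIC taken as the lowest concentration giving no visible growth. E. coli ATCC25922 was tested in the presence of polymyxin B as permeabilizing agent.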

For test [3], the system named is Staphylococcus epidermidis. In words: Antibacterial activity against Staphylococcus epidermidis RP62A after 18 hrs by liquid dilution method. The format is functional. The procedure, abridged:
as §1

For the next test, the system named is Escherichia coli. In words: Antibacterial activity against permeabilizing agent polymyxin B-treated Escherichia coli ATCC 25922 after 18 hrs by liquid dilution method. In kind it is functional. The note with it: ATCC 25922, 18 h. Put shortly: as §1
The target in another test is Signal peptidase I (Escherichia coli K-12, UniProt P00803). In words: Inhibition of Escherichia coli signal peptidase.
Signal peptidase I, sequence (P00803 whole entry): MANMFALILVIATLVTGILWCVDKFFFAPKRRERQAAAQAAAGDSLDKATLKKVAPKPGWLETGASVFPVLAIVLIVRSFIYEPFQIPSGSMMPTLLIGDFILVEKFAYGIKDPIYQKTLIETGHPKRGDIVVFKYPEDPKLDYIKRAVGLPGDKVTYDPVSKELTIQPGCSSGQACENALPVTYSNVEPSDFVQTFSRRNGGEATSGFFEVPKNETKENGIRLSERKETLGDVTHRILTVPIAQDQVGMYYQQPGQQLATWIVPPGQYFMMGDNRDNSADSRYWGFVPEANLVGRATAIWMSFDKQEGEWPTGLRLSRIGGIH

Turning to `CC(C)C(=O)O[C@H](C)[C@H]1C(=O)N2C(C(=O)OCc3ccc([N+](=O)[O-])cc3)=CS[C@@H]12`, the MIC is over 200 µg/mL against Staphylococcus aureus [1], over 200 µg/mL against Staphylococcus aureus [2], 50 µg/mL (≈ 119 µM) in test [3] and over 200 µg/mL against Escherichia coli.
Take `CC(C)NC(=O)O[C@H](C)[C@H]1C(=O)N2C(C(=O)OCc3ccc([N+](=O)[O-])cc3)=CS[C@@H]12`: the MIC is 100 µg/mL (≈ 230 µM) with Staphylococcus aureus [1], over 200 µg/mL against Staphylococcus aureus [2], 100 µg/mL (≈ 230 µM) in test [3] and over 200 µg/mL in the test with Escherichia coli.
As for `CCC(=O)O[C@H](C)[C@H]1C(=O)N2C(C(=O)OCc3ccc([N+](=O)[O-])cc3)=CS[C@@H]12`, the MIC against Staphylococcus aureus [1] is over 200 µg/mL; against Staphylococcus aureus [2], over 200 µg/mL; in test [3] it was 100 µg/mL (≈ 246 µM); against Escherichia coli, over 200 µg/mL.
Turning to `CC[C@H](C)[C@H](NC(C)=O)C(=O)O[C@H](C)[C@H]1C(=O)N2C(C(=O)OCc3ccc([N+](=O)[O-])cc3)=CS[C@@H]12`, the MIC (in the test on Staphylococcus aureus [1]; with Staphylococcus aureus [2]; in test [3]; in the test with Escherichia coli) was over 200 µg/mL in each case.
For `CC(=O)N[C@@H](C)C(=O)O[C@H](C)[C@H]1C(=O)N2C(C(=O)OCc3ccc([N+](=O)[O-])cc3)=CS[C@@H]12`, the MIC (against Staphylococcus aureus [1]; in the test on Staphylococcus aureus [2]; in test [3]; in the test on Escherichia coli) was over 200 µg/mL throughout.
On to `COCCOCO[C@H](C)[C@H]1C(=O)N2C(C(=O)OCc3ccc([N+](=O)[O-])cc3)=CS[C@@H]12`, for which the MIC with Staphylococcus aureus [1] was over 200 µg/mL; in the test with Staphylococcus aureus [2], 200 µg/mL (≈ 456 µM); in test [3], 100 µg/mL (≈ 228 µM); against Escherichia coli, over 200 µg/mL.
Take `CC(=O)O[C@H](C)[C@H]1C(=O)N2C(C(=O)OCc3ccc([N+](=O)[O-])cc3)=CS[C@@H]12`: the MIC in the test on Staphylococcus aureus [1] was over 200 µg/mL; in the test on Staphylococcus aureus [2], over 200 µg/mL; in test [3] it was 100 µg/mL (≈ 255 µM); against Escherichia coli it was over 200 µg/mL.
For the compound `CCNC(=O)O[C@H](C)[C@H]1C(=O)N2C(C(=O)OCc3ccc([N+](=O)[O-])cc3)=CS[C@@H]12`, the MIC with Staphylococcus aureus [1] is 100 µg/mL (≈ 237 µM); in the test with Staphylococcus aureus [2] it was over 200 µg/mL; in test [3], 100 µg/mL (≈ 237 µM); against Escherichia coli it was over 200 µg/mL.
For `C[C@@H](O)[C@H]1C(=O)N2C(C(=O)OCc3ccc([N+](=O)[O-])cc3)=CS[C@@H]12`, the MIC was over 200 µg/mL with Staphylococcus aureus [1], 200 µg/mL (≈ 571 µM) against Staphylococcus aureus [2], 50 µg/mL (≈ 143 µM) in test [3] and over 200 µg/mL against Escherichia coli.
For `COCO[C@H](C)[C@H]1C(=O)N2C(C(=O)OCc3ccc([N+](=O)[O-])cc3)=CS[C@@H]12`, the MIC with Staphylococcus aureus [1] is over 200 µg/mL; with Staphylococcus aureus [2] it was over 200 µg/mL; in test [3], 50 µg/mL (≈ 127 µM); in the test on Escherichia coli, over 200 µg/mL.
As to `CCOCO[C@H](C)[C@H]1C(=O)N2C(C(=O)OCc3ccc([N+](=O)[O-])cc3)=CS[C@@H]12`, the MIC with Staphylococcus aureus [1] is over 200 µg/mL; against Staphylococcus aureus [2], over 200 µg/mL; in test [3], 50 µg/mL (≈ 122 µM); with Escherichia coli, over 200 µg/mL.
Consider `C[C@@H](O)[C@H]1C(=O)N2C(C(=O)O)=CS[C@@H]12`, for which half-maximal inhibition on Signal peptidase I (IC50) was put at 180 nM.
In the case of `CC(=O)NCC(=O)O[C@H](C)[C@H]1C(=O)N2C(C(=O)OCc3ccc([N+](=O)[O-])cc3)=CS[C@@H]12`, the MIC (in the test with Staphylococcus aureus [1]; in the test with Staphylococcus aureus [2]; in test [3]; against Escherichia coli) was over 200 µg/mL in each case.
With `CCCC(=O)O[C@H](C)[C@H]1C(=O)N2C(C(=O)OCc3ccc([N+](=O)[O-])cc3)=CS[C@@H]12`, the MIC against Staphylococcus aureus [1] was over 200 µg/mL; in the test with Staphylococcus aureus [2], over 200 µg/mL; in test [3], 100 µg/mL (≈ 238 µM); with Escherichia coli, over 200 µg/mL.
As for `CC(=O)N[C@H](C(=O)O[C@H](C)[C@H]1C(=O)N2C(C(=O)OCc3ccc([N+](=O)[O-])cc3)=CS[C@@H]12)C(C)C`, the MIC (in the test with Staphylococcus aureus [1]; in the test on Staphylococcus aureus [2]; in test [3]; against Escherichia coli) was over 200 µg/mL in each case.
On to `CC(C)CC(=O)O[C@H](C)[C@H]1C(=O)N2C(C(=O)OCc3ccc([N+](=O)[O-])cc3)=CS[C@@H]12`, for which the MIC is over 200 µg/mL in the test with Staphylococcus aureus [1], over 200 µg/mL in the test on Staphylococcus aureus [2], 100 µg/mL (≈ 230 µM) in test [3] and over 200 µg/mL against Escherichia coli.

The MIC is the least concentration at which growth counts as inhibited. Lower therefore signals greater potency. One may read the IC50 as the concentration that inhibits the measured activity by half. Low values mean higher potency, high ones lower potency.
